# Compound activity: PubChem, Sanford-Burnham Center for Chemical Genomics
# mIAP block: inhibitors of mouse IAP, primary screen, biochemical, luminescence, uHTS | intestinal alkaline phosphatase [Mus musculus] | purified mouse IAP, CDP-Star luminescence, 30 min | inhibition, % at 10 µM | 330,000 tested, 0.2% active | AID 2806, 2010;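 active = inhibition of at least 40% at 10 µM in the primary screen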
# hIAP act: human IAP activators, primary screen, biochemical, luminescence, uHTS; Intestinal-type alkaline phosphatase (Homo sapiens), P09923; purified human IAP, CDP-Star luminescence, 30 min; hits give high values; 1 = vehicle-only enzyme, 0 = enzyme-free background; activation factor at 10 µM; 330,000 tested, 0.16% active;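 active = activation factor of the enzyme at least 2-fold when tested at 20 µM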
# Target sequence (P09923 whole entry, looked up): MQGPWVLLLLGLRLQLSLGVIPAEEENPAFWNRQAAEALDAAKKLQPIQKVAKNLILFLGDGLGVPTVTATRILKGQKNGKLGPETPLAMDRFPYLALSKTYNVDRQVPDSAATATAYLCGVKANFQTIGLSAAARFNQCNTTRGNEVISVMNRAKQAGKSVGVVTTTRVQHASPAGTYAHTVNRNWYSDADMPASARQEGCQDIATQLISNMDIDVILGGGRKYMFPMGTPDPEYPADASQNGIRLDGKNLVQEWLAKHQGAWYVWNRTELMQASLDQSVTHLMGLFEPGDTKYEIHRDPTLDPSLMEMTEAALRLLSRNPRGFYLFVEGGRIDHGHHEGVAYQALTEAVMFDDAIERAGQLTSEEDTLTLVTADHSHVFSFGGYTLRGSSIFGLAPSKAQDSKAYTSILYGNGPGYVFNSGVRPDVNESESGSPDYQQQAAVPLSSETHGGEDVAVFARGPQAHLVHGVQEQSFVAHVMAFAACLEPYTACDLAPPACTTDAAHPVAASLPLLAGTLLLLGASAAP
# mIAP activ: activators of mouse IAP, primary screen, biochemical, luminescence, uHTS | 330,000 tested, 0.24% active | activation factor at 10 µM | intestinal alkaline phosphatase [Mus musculus] | muIAP, CDP-Star luminescence, 30 min; hits give high values; 1 = vehicle-only enzyme signal, 0 = enzyme-free wells;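 active = activation factor of at least 2 at 20 µM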
#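 Assay system: mouse IAP enzyme / Compound: DMSO-dissolved test compounds / Timing: 30 min, room temperature / Measured by: luminescence from enzymatic CDP-Star hydrolysis / Control set: DMSO-only wells, enzyme-free buffer wells as negative control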
# bIAP inh: bovine intestinal alkaline phosphatase inhibitors, primary screen, selectivity assay for TNAP inhibitor project, biochemical, bovine IAP, CDP-star luminescence | alkaline phosphatase, intestinal [Bos taurus] | purified bovine IAP, 30 min | inhibition, % at 20 µM | 190,000 tested, under 10 active;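 active = over 50% inhibition of intestinal alkaline phosphatase at 20 µM in the single-dose screen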
#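 test system = bovine IAP enzyme | medium = DEA buffer 100 mM, pH 9.8, with MgCl2 1.0 mM, ZnCl2 0.02 mM | detection = luminescence | dosing = single compound dose of 20 µM, 2% DMSO final | incubation = 30 min reaction at room temperature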
# hIAP block: human IAP inhibitors, primary screen, biochemical, luminescence, uHTS. Intestinal-type alkaline phosphatase (Homo sapiens), P09923. purified IAP, CDP-Star luminescence, 30 min. inhibition, % at 10 µM. 330,000 tested, 0.12% active;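 active = inhibition reaching a set limit with compound at 10 µM in the primary screen, cut at about 35% in these data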
# bIAP act: bovine intestinal alkaline phosphatase activators, primary screen, biochemical, bovine IAP, CDP-star luminescence | alkaline phosphatase, intestinal [Bos taurus] | purified bovine IAP, 30 min; hits give high values; fold of DMSO-control signal, blank-subtracted | AID 1016, 2008 | 200,000 tested, 0.17% active | activation factor at 20 µM;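 active = activation factor of 2 or more at 20 µM, a signal rise over negative controls twice the positive control's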
# hIAP act conf: human IAP activators, confirmation, biochemical, luminescence, single concentration, uHTS hits | shares compounds with hIAP act | purified IAP, CDP-Star luminescence, 30 min; hits give low values | activation (%Activity, negative = activation), % at 8.3 µM | 880 tested, 10% active | AID 434926, 2010;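 active = at least twofold enzyme activation in any of six single-dose repeats, which the averaged readout prints as negative percent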
# Hits are given with their value; n = inactive; x = no result given. Most compounds without a hit are left out; they make up all but 0.77% or so of the library.
SMILES,mIAP block,hIAP act,mIAP activ,bIAP inh,hIAP block,bIAP act,hIAP act conf
O=C(COc1ccc(Cl)cc1)OCC(=O)N1CCCc2ccccc21,44,n,n,n,36,n,n
CC(C)Nc1nc(NC(C)C)nc(Oc2ccc(OCc3ccccc3)nn2)n1,n,n,n,n,37.1,n,n
CCCSc1nnc(NC(=O)CSc2sc3c(O)cc(=O)[nH]c3c2C#N)s1,n,n,n,x,n,x,x
COCC(=O)N1CCC(Oc2ccc(C(=O)NCc3cc(C)no3)cc2)CC1,n,n,n,x,36.0,x,n
Cc1ccc(NC(=S)NC2CC3CCCC(C2)N3Cc2ccco2)cc1 (centres undefined),n,n,n,n,n,n,x
CCCCN(C)CCC(=O)Nc1ccc2c(c1)CCC2,n,n,n,n,n,n,x
CC(=O)N1c2ccc(S(=O)(=O)N3CCC(C(=O)Nc4cccc(Cl)c4)CC3)cc2CC1C (centres undefined),n,2,n,x,n,x,n
CCC(C)N1CCC2(CC1)N=c1c(c3c4c5c(C)c(O)c3c(O)c1=NC(=O)C(C)=CC=C[C@H](C)[C@H](O)[C@@H](C)[C@@H](O)[C@@H](C)[C@H](OC(C)=O)[C@H](C)[C@@H](OC)C=CO[C@@](C)(O5)C4=O)N2 (some centres undefined),n,n,n,x,n,x,x
CC(=O)Nc1ccc(N/C(N)=N/c2nc(C)cc(C)n2)cc1,n,n,n,n,n,n,x
COc1ccc(-c2cccc3c2NC(=O)C3=O)cc1OC,n,n,n,x,n,x,x
O=C(NNc1nc2c(F)cccc2s1)c1cc(=O)c2ccccc2o1,n,2.74,n,n,n,n,n
CCOC(=O)N1CCN(C(=O)/C(=C/c2ccc(N(C)C)cc2)NC(=O)c2ccccc2)CC1,n,n,n,x,n,x,x
CCC(NC(=S)NC1CCCCC1)c1ccc(C(C)C)cc1 (centres undefined),n,4.1,5.7,x,n,x,-24
CCCCN(C1CCS(=O)(=O)C1)S(=O)(=O)c1ccc(OC)c(OC)c1 (centres undefined),n,n,n,x,n,x,x
Cc1cc(C(=O)NNC(=O)COc2c(C)cc(Br)cc2C)n[nH]1,n,2.21,n,x,n,x,n
Cc1cc(C(=O)NNC(=O)COc2ccccc2Cl)n[nH]1,n,3.14,n,x,n,x,n
COc1ccc(CCNC(=O)c2cc(-c3ccc(Cl)c(Cl)c3)oc2C)cc1,n,n,3.4,n,n,n,x
COc1ccc(OC)c(S(=O)(=O)n2nnc3ccccc32)c1,n,n,n,n,36.9,n,n
COc1cc(CN2CCC(n3nccc3NC(=O)CCCc3ccccc3)CC2)ccc1F,n,2,n,x,n,x,n
O=C(NNC(=S)NC1CCCCC1)c1ccccc1Br,n,2,n,x,n,x,-43
COC(=O)[C@H](Cc1ccccc1)NC(=O)C1(OC(C)=O)CC(OC(C)=O)C(OC(C)=O)C(OC(C)=O)C1 (some centres undefined),n,n,n,x,n,x,x
Cc1nc2c3ccccc3nc(NNC(=O)CCC(=O)N3CCCC(C)C3)n2n1 (centres undefined),n,2.5,n,x,n,x,-42
O=c1c2c(O)cc(O)cc2oc2c(O)ccc(O[C@H]3O[C@@H](CO)[C@H](O)[C@@H](O)[C@@H]3O)c12,n,n,n,x,n,x,x
Cn1ncc2c1ncn1nc(CCc3ccccc3)nc21,n,n,n,n,39,n,n
O=C(Cc1coc2ccc3ccccc3c12)NCc1ccccc1,n,2.03,n,n,n,n,n
CS(=O)(=O)c1ccc(NC(=O)CCCc2nc3ccccc3c(=O)[nH]2)cc1,n,n,n,x,n,x,x
O=C(c1ccccc1)c1cccc[n+]1[O-],n,n,n,x,n,x,x
